According to ChEMBL document CHEMBL1914401, “Aminothiazoles as γ-secretase modulators” (Bioorg Med Chem Lett, 2011):
Activity calls are given as the source filed them. The rule behind the calls is not given here.

Experiments:
[1] = molecular target: Cytochrome P450 2D6 (Homo sapiens, UniProt P10635); test: Inhibition of CYP2D6; assay type: ADME
[2] = molecular target: Gamma-secretase; test: Inhibition of gamma secretase in human H4 cells overexpressing human APP assessed as reduction in amyloid beta-42 secretion after 22 hrs; assay type: cell-based
Procedure, shortened: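 Human neuroglioma H4 cells overexpressing human APP were seeded at 30,000 cells/well in IMDM with 10% FCS and […] hygromycin B, then held 2 h at 37 °C, 5% CO2. Test agents were given as a ten-point 1:1 serial dilution in IMDM without FCS, with final Me2SO 0.4%, for 22 h. Secreted Aβ42 in the supernatant was measured by bead ECL sandwich (biotin-6E10 capture, ruthenylated BAP15 detection, 3 h RT). IC50 was taken from the dose-response curve.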

[3] = Modulation of gamma secretase in cell-based assay assessed as change in notch protein level up to 25 uM
[4] = molecular target: Gamma-secretase; test: Inhibition of gamma secretase in human H4 cells overexpressing human APP assessed as reduction in amyloid beta-40 secretion after 22 hrs; assay type: cell-based
Procedure, shortened: (§1)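 Human H4 neuroglioma cells overexpressing human APP were plated at 30,000 cells/well in IMDM with 10% FCS and […] hygromycin B, and incubated 2 h at 37 °C, 5% CO2. Compounds were added as a ten-point 1:1 serial dilution series in FCS-free IMDM, with final Me2SO 0.4%, for 22 h at 37 °C. The culture supernatant was then assayed.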

[5] = molecular target: Gamma-secretase (Homo sapiens) (UniProt Q96BI3+Q9NZ42+Q8WW43+P49768+Q92542+P49810); test: Modulation of gamma secretase in human H4 cells overexpressing human APP assessed as effect on total amyloid beta up to 20 uM after 22 hrs; assay type: cell-based; procedure, shortened: as §1
[6] = molecular target: Inosine-5'-monophosphate dehydrogenase 2 (Homo sapiens, UniProt P12268); test: Inhibition of IMPDH2
[7] = molecular target: Gamma-secretase; test: Modulation of gamma secretase in human H4 cells overexpressing human APP assessed as increase in amyloid beta-38 secretion after 22 hrs; assay type: cell-based; procedure, shortened: as §1
[8] = system: Mus musculus; test: Antialzheimer activity in transgenic mouse overexpressing APP Swedish FAD mutant assessed as reduction in amyloid beta-42 level in brain at 100 mg/kg, po; assay type: functional
Procedure, shortened: (§2)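 Transgenic mice about 3 months old, overexpressing APP-Swe under the mouse Thy-1 promoter, were dosed orally. Brains were taken 4 h later and homogenized in 1% DEA. Brain Aβ42 was quantified by LP ECL, and brain compound exposure was measured by LC–MS/MS.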

[9] = Ratio of drug level in brain to plasma in transgenic mouse overexpressing APP Swedish FAD mutant at 7.2 mg/kg, po and 0.7 mg/kg, iv; assay type: ADME, organism-based; settings: read-out: BPR
Procedure, shortened: (§3)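 Mouse pharmacokinetics used an iv dose of 0.7 mg/kg and a po dose of 7.2 mg/kg. Compound levels in plasma and brain were determined by LC–MS/MS over 0–24 h.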

[10] = system: Mus musculus; test: Antialzheimer activity in po dosed transgenic mouse overexpressing APP Swedish FAD mutant assessed as reduction in amyloid beta-42 level in brain measured after 4 hrs; assay type: functional; procedure, shortened: as §2
[11] = Half life in transgenic mouse overexpressing APP Swedish FAD mutant at 7.2 mg/kg, po and 0.7 mg/kg, iv; assay type: ADME, organism-based; settings: in vivo; procedure, shortened: as §3
[12] = Oral bioavailability in transgenic mouse overexpressing APP Swedish FAD mutant at 7.2 mg/kg; assay type: ADME, organism-based; settings: in vivo; procedure, shortened: as §3
[13] = system: Mus musculus; test: Antialzheimer activity in transgenic mouse overexpressing APP Swedish FAD mutant assessed as reduction in amyloid beta-42 level in brain at 30 mg/kg, po; assay type: functional, organism-based; design: dose 30 mg/kg; procedure, shortened: as §2
[14] = Volume of distribution at steady state in transgenic mouse overexpressing APP Swedish FAD mutant at 7.2 mg/kg, po and 0.7 mg/kg, iv; assay type: ADME, organism-based; settings: in vivo, read-out: Vdss; procedure, shortened: as §3
[15] = Plasma clearance in transgenic mouse overexpressing APP Swedish FAD mutant at 7.2 mg/kg, po and 0.7 mg/kg, iv; assay type: ADME, organism-based; procedure, shortened: as §3
[16] = molecular target: Cytochrome P450 3A4 (Homo sapiens, UniProt P08684); test: Inhibition of CYP3A4; assay type: ADME
Cytochrome P450 3A4, sequence (P08684 whole entry): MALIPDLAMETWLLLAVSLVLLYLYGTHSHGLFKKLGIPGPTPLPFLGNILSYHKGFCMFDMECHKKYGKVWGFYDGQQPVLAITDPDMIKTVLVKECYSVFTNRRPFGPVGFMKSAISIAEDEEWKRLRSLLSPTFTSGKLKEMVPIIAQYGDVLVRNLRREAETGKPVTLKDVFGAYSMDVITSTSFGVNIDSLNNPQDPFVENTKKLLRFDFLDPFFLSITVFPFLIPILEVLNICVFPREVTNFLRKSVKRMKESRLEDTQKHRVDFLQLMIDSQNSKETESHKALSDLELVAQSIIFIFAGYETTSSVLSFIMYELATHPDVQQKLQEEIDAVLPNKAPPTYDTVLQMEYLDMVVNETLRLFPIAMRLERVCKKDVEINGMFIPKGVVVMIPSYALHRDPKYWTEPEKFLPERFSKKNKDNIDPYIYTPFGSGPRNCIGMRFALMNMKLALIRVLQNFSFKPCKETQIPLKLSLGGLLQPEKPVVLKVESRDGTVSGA

[17] = system: Mus musculus; test: Antialzheimer activity in transgenic mouse overexpressing APP Swedish FAD mutant assessed as reduction in amyloid beta-42 level in brain at 150 mg/kg, po after 7 hrs; assay type: functional; design: scale not given: the % may be the effect or the level left
Procedure, shortened: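 Oral dosing was given to APP-Swe transgenic mice (Thy-1 promoter) about 3 months old. Brain homogenates in 1% DEA were analysed by LP ECL for Aβ42.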

[18] = Fraction unbound in transgenic mouse overexpressing APP Swedish FAD mutant; assay type: ADME, organism-based; settings: in vivo
[19] = system: Mus musculus; test: Antialzheimer activity in transgenic mouse overexpressing APP Swedish FAD mutant assessed as reduction in amyloid beta-42 level in brain at 150 mg/kg, po after 4 hrs; assay type: functional; design: scale not given: the % may be the effect or the level left; procedure, shortened: as §2
[20] = system: Mus musculus; test: Antialzheimer activity in transgenic mouse overexpressing APP Swedish FAD mutant assessed as reduction in amyloid beta-42 level in brain at 100 mg/kg, po after 4 hrs; assay type: functional, organism-based; design: dose 100 mg/kg; procedure, shortened: as §2
[21] = Inhibition of gamma secretase in rat primary neurons assessed as reduction in amyloid beta-42 secretion

Cytochrome P450 2D6, sequence (P10635 whole entry): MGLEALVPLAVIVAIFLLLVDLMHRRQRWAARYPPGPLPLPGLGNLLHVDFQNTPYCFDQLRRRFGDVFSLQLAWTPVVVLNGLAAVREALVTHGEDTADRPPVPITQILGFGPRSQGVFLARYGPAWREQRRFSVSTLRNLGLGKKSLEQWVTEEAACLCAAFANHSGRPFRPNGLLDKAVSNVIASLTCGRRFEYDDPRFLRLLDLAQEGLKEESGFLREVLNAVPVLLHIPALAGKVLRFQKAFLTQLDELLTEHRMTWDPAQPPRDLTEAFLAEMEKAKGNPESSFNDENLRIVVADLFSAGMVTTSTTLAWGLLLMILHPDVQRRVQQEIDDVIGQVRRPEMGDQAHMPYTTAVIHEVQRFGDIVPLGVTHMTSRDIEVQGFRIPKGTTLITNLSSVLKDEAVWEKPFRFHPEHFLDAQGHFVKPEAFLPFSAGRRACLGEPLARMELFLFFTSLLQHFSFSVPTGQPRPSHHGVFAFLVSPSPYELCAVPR

IC50 [1] [µM]	IC50 [2] [µM]	Structure (SMILES)	other results
< 0.5	0.136	COc1cc(Nc2nc(C(C)(C)c3ccc(Cl)cc3)cs2)ccc1-n1cnc(C)c1	–
< 0.5	0.815	COc1cc(Nc2nc(C)c(Cc3cccc(Cl)c3)s2)ccc1-c1cnco1	Activity [3]: inactive; IC50 [4]: 3.7 µM; Activity [5]: inactive; IC50 [6]: 0.4 µM; EC50 [7]: 1.5 µM
< 0.5	0.376	c1ccc(C2CCCc3sc(Nc4ccc(-c5ccnnc5)cc4)nc32)cc1 (stereo not drawn)	–
< 0.5	0.133	Cc1cn(-c2ccc(Nc3nc4c(s3)CCCC4c3ccccc3)cc2)cn1 (stereo not drawn)	–
< 0.5	0.252	COc1cc(Nc2nc3c(s2)CCCC3c2ccccc2)ccc1-c1cnc(C)s1 (stereo not drawn)	Activity [8]: inactive
< 0.5	0.052	Cc1cn(-c2ccc(Nc3nc4c(s3)CCCC4c3ccccc3)cc2F)cn1 (stereo not drawn)	–
< 0.5	2.87	Cc1ncc(C)c(-c2ccc(Nc3nc4c(s3)CCCC4c3ccccc3)cc2)n1 (stereo not drawn)	–
< 0.5	5.55	c1ccc(C2CCCc3sc(Nc4ccc(-n5cncn5)cc4)nc32)cc1 (stereo not drawn)	–
< 0.5	> 1.25	Cc1cn(-c2ccc(Nc3nc4c(s3)CCCC4c3ccccc3)cc2C(F)(F)F)cn1 (stereo not drawn)	–
< 0.5	0.133	Cc1ncc(-c2ccc(Nc3nc4c(s3)CCCC4c3ccccc3)cc2)o1 (stereo not drawn)	–
< 0.5	0.127	Cc1nc(C)c(-c2ccc(Nc3nc4c(s3)CCCC4c3ccccc3)cc2)o1 (stereo not drawn)	–
< 0.5	0.319	c1ccc(C2CCCc3sc(Nc4ccc(-c5ccncc5)cc4)nc32)cc1 (stereo not drawn)	Activity [8]: inactive
< 0.2	0.044	COc1cc(Nc2nc3c(s2)CCCC3c2ccccc2)ccc1-n1cnc(C)c1 (stereo not drawn)	Kp [9]: 0.4; ED50 [10]: 40 mg/kg; half-life [11]: 2.5 h; bioavailability [12]: 25%; Activity [13]: Active; Vd [14]: 4.6 L/kg; clearance [15]: 18.3 mL/min/kg
< 0.5	0.651	Cc1nsc(-c2ccc(Nc3nc4c(s3)CCCC4c3ccccc3)cc2)n1 (stereo not drawn)	–
< 0.5	0.898	COc1ccc(Br)cc1-c1csc(Nc2ccc(-n3cnc(C)c3)c(OC)c2)n1	IC50 [16]: 2.2 µM
< 0.5	0.212	COc1cc(Nc2nc3c(s2)CCCC3c2ccccc2)ccc1-c1sc(C)nc1C (stereo not drawn)	–
< 0.2	0.123	Cc1cn(-c2ccc(Nc3nc4c(s3)CCCC4c3ccccc3)cc2C#N)cn1 (stereo not drawn)	–

IC50 [1] [µM]	IC50 [2] [µM]	Structure (SMILES)	other results
< 0.5	0.789	COc1ccc(Br)cc1-c1csc(Nc2ccc(-n3ccnc3)c(OC)c2)n1	IC50 [16]: < 0.2 µM
< 0.5	> 5	COc1ccc(Br)cc1-c1csc(Nc2ccc(-n3ccnc3)cc2)n1	IC50 [16]: < 0.2 µM
< 0.5	0.483	Cc1cc(-c2ccc(Nc3nc4c(s3)CCCC4c3ccccc3)cc2)nc(C)n1 (stereo not drawn)	–
< 0.2	0.675	Cc1cn(-c2ccc(Nc3nc4c(s3)CCCC4c3ccccc3)cc2Cl)cn1 (stereo not drawn)	–
< 0.5	> 40	COc1cc(N(Cc2ccccc2)c2nc(C)c(Cc3ccc(Cl)cc3)s2)ccc1-n1cnc(C)c1	–
< 0.5	0.88	COc1ccc(Br)cc1-c1csc(Nc2ccc(-n3cnc(C)c3)cc2)n1	IC50 [16]: 1.2 µM
< 0.5	0.214	COc1cc(Nc2nc(C)c(Cc3cccc(Cl)c3)s2)ccc1-n1cnc(C)c1	Activity [17]: 22%; Fu [18]: < 0.1%; Activity [19]: 47%
< 0.5	0.999	COc1cc(Nc2nc3c(s2)CCCC3c2ccccc2)ccc1-c1nnc(C)o1 (stereo not drawn)	–
< 0.5	3.36	COc1cc(Nc2nc3c(s2)CCCC3c2ccccc2)ccc1C#N (stereo not drawn)	–
< 0.5	0.339	COc1cc(Nc2ncc(C(O)c3ccc(Cl)cc3)s2)ccc1-n1cnc(C)c1 (stereo not drawn)	–
< 0.5	0.086	COc1cc(Nc2nc3c(s2)CCCC3c2ccccc2)ccc1-c1cnc(C)o1 (stereo not drawn)	Activity [8]: 47%
< 0.5	0.733	Cc1cn(-c2ccc(Nc3nc4c(s3)CCCC4c3ccccc3)cc2C)cn1 (stereo not drawn)	–
< 0.5	0.209	Cc1cn(-c2ccc(Nc3nc4c(s3)CCCC4c3ccccc3)cc2O)cn1 (stereo not drawn)	–
< 0.5	0.244	COc1cc(Nc2nc3c(s2)CCCC3c2ccccc2)ccc1-c1cnn(C)c1 (stereo not drawn)	Activity [20]: inactive
–	–	COc1cc(/C=C2\CCCN([C@@H](C)c3ccc(F)cc3)C2=O)ccc1-n1cnc(C)c1	IC50 [21]: 0.042 µM
< 0.5	3.43	COc1cc(Nc2nc3c(s2)CCCC3c2ccccc2)ccc1-c1nc(C)no1 (stereo not drawn)	–
